Assay results from ChEMBL document CHEMBL1122383, “Potential tissue-imaging agents: 23-(trimethyl [117mSn]stannyl)-24-nor-5 alpha-cholan-3 beta-ol” (J Med Chem, 1983).
Values belong to the molecule of their own block, whether it stands above or below them.

Columns and labels:
Homo sapiens [1] = species: Homo sapiens; test: Adsorbed radiation dose value was calculated to human adrenal; assay type: functional
Outline: (§1)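 Human absorbed dose (rd/mCi) estimated from rat tissue distribution data re-expressed as percent kilogram dose per gram. Fraction of injected dose per human organ = (% kg dose/g × organ weight)/(kg body weight of man × 100). Cumulated activities were derived from these fractions and organ half-times, then combined with Sn-117m S values (rd/μCi-h).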

Homo sapiens [2] = species: Homo sapiens; test: Adsorbed radiation dose value was calculated to human liver; assay type: functional; outline: as §1
Homo sapiens [3] = species: Homo sapiens; test: Adsorbed radiation dose value was calculated to human lungs; assay type: functional; outline: as §1
Homo sapiens [4] = species: Homo sapiens; test: Adsorbed radiation dose value was calculated to human ovaries; assay type: functional, Female gonad; outline: as §1
Homo sapiens [5] = species: Homo sapiens; test: Adsorbed radiation dose value was calculated to human spleen; assay type: functional; outline: as §1
Homo sapiens [6] = species: Homo sapiens; test: Adsorbed radiation dose value was calculated to human total body; assay type: functional; outline: as §1
Rattus norvegicus [7] = test: Tested for distribution of radioactivity in female rat tissue at 14d ay after intravenous administration in blood; assay type: ADME, organism-based; conditions: in vivo
Outline: (§2)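 Rat tissue distribution followed intravenous injection of the tin-117m-labeled steroid into female rats. Adrenals, blood, kidneys, liver and ovaries were counted at the stated day. Values are percent dose/gram, given as the mean and range for three female rats.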

Rattus norvegicus [8] = test: Tested for distribution of radioactivity in female rat tissue at 14d ay after intravenous administration in kidney; assay type: ADME, organism-based; conditions: in vivo; outline: as §2
Rattus norvegicus [9] = test: Tested for distribution of radioactivity in female rat tissue at 14d ay after intravenous administration in liver; assay type: ADME, organism-based; conditions: in vivo; outline: as §2
Rattus norvegicus [10] = test: Tested for distribution of radioactivity in female rat tissue at 14d ay after intravenous administration in ovaries; assay type: ADME, organism-based; conditions: in vivo; outline: as §2
Rattus norvegicus [11] = test: Tested for distribution of radioactivity in female rat tissue at 3 day after intravenous administration in ovaries; assay type: ADME, organism-based; conditions: in vivo, 72 h; outline: as §2
Rattus norvegicus [12] = test: Tested for distribution of radioactivity in female rat tissue at 7 day after intravenous administration in adrenal; assay type: ADME, organism-based; conditions: in vivo, 168 h; outline: as §2
Rattus norvegicus [13] = test: Tested for distribution of radioactivity in female rat tissue at 7 day after intravenous administration in blood; assay type: ADME, organism-based; conditions: in vivo, 168 h; outline: as §2
Rattus norvegicus [14] = test: Tested for distribution of radioactivity in female rat tissue at 7 day after intravenous administration in kidney; assay type: ADME, organism-based; conditions: in vivo, 168 h; outline: as §2
Rattus norvegicus [15] = test: Tested for distribution of radioactivity in female rat tissue at 7 day after intravenous administration in liver; assay type: ADME, organism-based; conditions: in vivo, 168 h; outline: as §2
Rattus norvegicus [16] = test: Tested for distribution of radioactivity in female rat tissue at 7 day after intravenous administration in ovaries; assay type: ADME, organism-based; conditions: in vivo, 168 h; outline: as §2
Rattus norvegicus [17] = test: Tested for distribution of radioactivity in female rat tissue at 21 day after intravenous administration in adrenal; assay type: ADME, organism-based; conditions: in vivo, 504 h; outline: as §2
Rattus norvegicus [18] = test: Tested for distribution of radioactivity in female rat tissue at 21 day after intravenous administration in blood; assay type: ADME, organism-based; conditions: in vivo, 504 h; outline: as §2
Rattus norvegicus [19] = test: Tested for distribution of radioactivity in female rat tissue at 21 day after intravenous administration in kidney; assay type: ADME, organism-based; conditions: in vivo, 504 h; outline: as §2
Rattus norvegicus [20] = test: Tested for distribution of radioactivity in female rat tissue at 21 day after intravenous administration in ovaries; assay type: ADME, organism-based; conditions: in vivo, 504 h; outline: as §2
Rattus norvegicus [21] = test: Tested for distribution of radioactivity in female rat tissue at 14d ay after intravenous administration in adrenal; assay type: ADME, organism-based; conditions: in vivo; outline: as §2
Rattus norvegicus [22] = test: Tested for distribution of radioactivity in female rat tissue at 3 day after intravenous administration in adrenal; assay type: ADME, organism-based; conditions: in vivo, 72 h; outline: as §2
Rattus norvegicus [23] = test: Tested for distribution of radioactivity in female rat tissue at 3 day after intravenous administration in blood; assay type: ADME, organism-based; conditions: in vivo, 72 h; outline: as §2
Rattus norvegicus [24] = test: Tested for distribution of radioactivity in female rat tissue at 3 day after intravenous administration in liver; assay type: ADME, organism-based; conditions: in vivo, 72 h; outline: as §2
Rattus norvegicus [25] = test: Tested for distribution of radioactivity in female rat tissue at 3 day after intravenous administration in kidney; assay type: ADME, organism-based; conditions: in vivo, 72 h; outline: as §2
Homo sapiens [26] = species: Homo sapiens; test: Adsorbed radiation dose value was calculated to human body; assay type: functional, organism-based
Outline: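 Rat tissue distribution data were converted to percent kilogram dose per gram. The fraction of injected dose in each human organ was taken as (% kg dose/g × organ weight)/(kg body weight × 100). Cumulated activities came from these fractions and organ half-times. Sn-117m S values (rd/µCi-h) then gave the absorbed dose in rd/mCi.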

Rattus norvegicus [27] = test: Adrenal Uptake was determined on day1 after iv administration into rat; assay type: functional, organism-based
Outline: (§3)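 The tin-117m-labeled steroid was injected intravenously into female rats. Adrenal glands were taken at the stated day after injection, up to 21 days. Radioactivity was reported as percent of injected dose, given as the mean and range.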

Rattus norvegicus [28] = test: Adrenal Uptake was determined on day 14 after iv administration into rat; assay type: functional, organism-based; outline: as §3
Rattus norvegicus [29] = test: Adrenal Uptake was determined on day 21 after iv administration into rat; assay type: functional, organism-based; outline: as §3
Rattus norvegicus [30] = test: Adrenal Uptake was determined on day 3 after iv administration into rat; assay type: functional, organism-based; outline: as §3
Rattus norvegicus [31] = test: Adrenal Uptake was determined on day 7 after iv administration into rat; assay type: functional, organism-based; outline: as §3
[32] = It is the ratio of adrenal to blood measured on day 21 after iv administration in rat.; assay type: functional, organism-based
Outline: (§4)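 Female rats received an intravenous injection of the tin-117m-labeled steroid. Adrenal/blood and adrenal/liver ratios were calculated from percent dose per gram of tissue at the stated day after injection.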

[33] = It is the ratio of adrenal to blood measured on day1 after iv administration in rat.; assay type: functional, organism-based; outline: as §4
[34] = It is the ratio of adrenal to blood measured on day 14 after iv administration in rat.; assay type: functional, organism-based; outline: as §4
[35] = It is the ratio of adrenal to blood measured on day 3 after iv administration in rat.; assay type: functional, organism-based; outline: as §4
[36] = It is the ratio of adrenal to blood measured on day 7 after iv administration in rat.; assay type: functional, organism-based; outline: as §4
[37] = It is the ratio of adrenal to liver measured on day 14 after iv administration in rat.; assay type: functional, organism-based; outline: as §4
[38] = It is the ratio of adrenal to liver measured on day 21 after iv administration in rat.; assay type: functional, organism-based; outline: as §4
[39] = It is the ratio of adrenal to liver measured on day 3 after iv administration in rat.; assay type: functional, organism-based; outline: as §4
[40] = It is the ratio of adrenal to liver measured on day 7 after iv administration in rat.; assay type: functional, organism-based; outline: as §4
[41] = It is the ratio of adrenal to liver measured on day1 after iv administration in rat.; assay type: functional, organism-based; outline: as §4

Molecule: CC(C)[Te]CCC(C)C1CC[C@H]2[C@@H]3CC[C@H]4CC(O)CCC4(C)[C@H]3CCC12C (some centres not stated)
Dose (Homo sapiens [1]): 98 rd mCi-1
Dose (Homo sapiens [2]): 1.6 rd mCi-1
Dose (Homo sapiens [3]): 1.3 rd mCi-1
Dose (Homo sapiens [4]): 8 rd mCi-1
Dose (Homo sapiens [5]): 1.4 rd mCi-1
Dose (Homo sapiens [6]): 0.8 rd mCi-1

Molecule: CC(C)[Te]CCCC(C)C1CCC2C3CC=C4CC(O)CCC4(C)C3CCC12C (configuration not stated)
Dose (Homo sapiens [1]): 210 rd mCi-1
Dose (Homo sapiens [2]): 2 rd mCi-1
Dose (Homo sapiens [3]): 1.9 rd mCi-1
Dose (Homo sapiens [4]): 13 rd mCi-1
Dose (Homo sapiens [5]): 34 rd mCi-1
Dose (Homo sapiens [6]): 1.4 rd mCi-1

Dose/g (Rattus norvegicus [7]): 0.15%
Dose/g (Rattus norvegicus [8]): 0.38%
Dose/g (Rattus norvegicus [9]): 0.2%
Dose/g (Rattus norvegicus [10]): 2.53%
Dose/g (Rattus norvegicus [11]): 10.99%
Dose/g (Rattus norvegicus [12]): 19.37%
Dose/g (Rattus norvegicus [13]): 0.19%
Dose/g (Rattus norvegicus [14]): 0.54%
Dose/g (Rattus norvegicus [15]): 0.44%
Dose/g (Rattus norvegicus [16]): 4.9%
Dose/g (Rattus norvegicus [17]): 2.33%
Dose/g (Rattus norvegicus [18]): 0.1%
Dose/g (Rattus norvegicus [19]): 0.26%
Dose/g (Rattus norvegicus [20]): 1.26%
Dose/g (Rattus norvegicus [21]): 7.46%
Dose/g (Rattus norvegicus [22]): 50.88%
Dose/g (Rattus norvegicus [23]): 0.8%
Dose/g (Rattus norvegicus [24]): 2.13%
Dose/g (Rattus norvegicus [25]): 0.79%
Molecule: Stannanyl complex [listing 1 of 2 here]

Molecule: Stannanyl complex [listing 2 of 2 here]
Dose (Homo sapiens [1]): 83 rd mCi-1
Dose (Homo sapiens [26]): 0.77 rd mCi-1
Dose (Homo sapiens [2]): 5.3 rd mCi-1
Dose (Homo sapiens [3]): 4.1 rd mCi-1
Dose (Homo sapiens [4]; Female gonad): 4.4 rd mCi-1
Dose (Homo sapiens [5]): 7.7 rd mCi-1
Adrenal uptake (Rattus norvegicus [27]): 2.51
Adrenal uptake (Rattus norvegicus [28]): 0.34
Adrenal uptake (Rattus norvegicus [29]): 0.16
Adrenal uptake (Rattus norvegicus [30]): 2.86
Adrenal uptake (Rattus norvegicus [31]): 1.1
Ratio [32]: 23.3
Ratio [33]: 33.7
Ratio [34]: 49.7
Ratio [35]: 63.6
Ratio [36]: 102
Ratio [37]: 37.3
Ratio [38]: 16.6
Ratio [39]: 23.9
Ratio [40]: 44
Ratio [41]: 9.1
